Assay results: ChEMBL document CHEMBL1124172 (J Med Chem, 1988)
Converted amounts (≈) assume the structure as drawn.

Tests used:
[1] = tested on: A204; test: In vitro cytotoxicity against human A204 Rhabdomyosarcoma cell line; type: functional, cell-based
Outline: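 A204 human rhabdomyosarcoma soft-agarose colony assay. 10^4 trypsin/EDTA-dissociated cells in 0.3% agarose over a 0.5% agarose base, in DMEM with 10% FCS, at 37 °C and 5% CO2. Compound was applied in an upper medium layer on day 1 for 24 h, then washed out. Colonies >60 µm were counted after 7–9 days by tetrazolium stain and image analysis. Quadruplicates with vehicle controls, at least four concentrations up to 100 or 1000 µg/mL. IC50 from a monoexponential least-squares fit over at least three preparations, mean ± SE.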

[2] = tested on: Mus musculus; test: In vivo antitumor activity against P388 Lymphocytic Leukemia measured as Survivors on day 5 at 17.75 mg/kg; 5/6; type: functional
[3] = tested on: Mus musculus; test: In vivo antitumor activity against P388 Lymphocytic Leukemia measured as Survivors on day 5 at 35.5 mg/kg; 6/6; type: functional
[4] = tested on: Mus musculus; test: In vivo antitumor activity against P388 Lymphocytic Leukemia in mice at 35.5 mg/kg expressed as T/C value; type: functional
[5] = tested on: Mus musculus; test: In vivo antitumor activity against P388 Lymphocytic Leukemia measured as Survivors on day 5 at 71 mg/kg; 5/6; type: functional
[6] = tested on: Mus musculus; test: In vivo antitumor activity against P388 Lymphocytic Leukemia in mice at 17.75 mg/kg expressed as T/C value; type: functional
[7] = tested on: Mus musculus; test: In vivo antitumor activity against P388 Lymphocytic Leukemia in mice at 71 mg/kg expressed as T/C value; type: functional
[8] = tested on: Mus musculus; test: In vivo antitumor activity against P388 Lymphocytic Leukemia in mice at 8.88 mg/kg expressed as T/C value; type: functional
[9] = tested on: Mus musculus; test: In vivo antitumor activity against P388 Lymphocytic Leukemia measured as Survivors on day 5 at 8.88 mg/kg; 6/6; type: functional
[10] = tested on: Mus musculus; test: In vivo antitumor activity against P388 Lymphocytic Leukemia measured as Survivors on day 5 at 200 mg/kg, w.r.t. compound 6; 5/6; type: functional
[11] = tested on: Mus musculus; test: In vivo antitumor activity against P388 Lymphocytic Leukemia measured as Survivors on day 5 at 100 mg/kg, w.r.t. compound 6; 6/6; type: functional
[12] = tested on: Mus musculus; test: In vivo antitumor activity against P388 Lymphocytic Leukemia in mice at 100 mg/kg expressed as T/C value w.r.t. compound 6; type: functional
[13] = tested on: Mus musculus; test: In vivo antitumor activity against P388 Lymphocytic Leukemia in mice at 400 mg/kg expressed as T/C value w.r.t. compound 6; type: functional
[14] = tested on: Mus musculus; test: In vivo antitumor activity against P388 Lymphocytic Leukemia measured as Survivors on day 5 at 800 mg/kg, w.r.t. compound 6; 6/6; type: functional
[15] = tested on: Mus musculus; test: In vivo antitumor activity against P388 Lymphocytic Leukemia in mice at 200 mg/kg expressed as T/C value w.r.t. compound 6; type: functional
[16] = tested on: Mus musculus; test: In vivo antitumor activity against P388 Lymphocytic Leukemia measured as Survivors on day 5 at 400 mg/kg, w.r.t. compound 6; 6/6; type: functional
[17] = tested on: Mus musculus; test: In vivo antitumor activity against P388 Lymphocytic Leukemia in mice at 800 mg/kg expressed as T/C value w.r.t. compound 6; type: functional
[18] = tested on: Mus musculus; test: In vivo antitumor activity against P388 Lymphocytic Leukemia measured as Survivors on day 5 at 15.5 mg/kg; 5/6; type: functional
[19] = tested on: Mus musculus; test: In vivo antitumor activity against P388 Lymphocytic Leukemia measured as Survivors on day 5 at 7.75 mg/kg; 6/6; type: functional
[20] = tested on: Mus musculus; test: In vivo antitumor activity against P388 Lymphocytic Leukemia measured as survivors on day 5 at 62 mg/kg; 6/6; type: functional
[21] = tested on: Mus musculus; test: In vivo antitumor activity against P388 Lymphocytic Leukemia in mice at 15.5 mg/kg expressed as T/C value; type: functional
[22] = tested on: Mus musculus; test: In vivo antitumor activity against P388 Lymphocytic Leukemia in mice at 31 mg/kg expressed as T/C value; type: functional
[23] = tested on: Mus musculus; test: In vivo antitumor activity against P388 Lymphocytic Leukemia in mice at 62 mg/kg expressed as T/C value; type: functional
[24] = tested on: Mus musculus; test: In vivo antitumor activity against P388 Lymphocytic Leukemia in mice at 7.75 mg/kg expressed as T/C value; type: functional
[25] = tested on: Mus musculus; test: In vivo antitumor activity against P388 Lymphocytic Leukemia measured as Survivors on day 5 at 31 mg/kg; 6/6; type: functional

CC1C(=O)O[C@@H]2CCN3CC=C(COC(=O)C(C)(O)C1(C)O)[C@H]23 (some centres not stated)
IC50 [1]: 316 µg/mL (≈ 971 µM)

CCC(O)(C(=O)OCC1=CC[N+]2([O-])CC[C@H](OC(=O)[C@@](O)(CC)c3ccccc3)[C@@H]12)c1ccccc1 (some centres not stated)
Survivors [2]: 5 | Survivors [3]: 6 | T/C [4]: 106% | Survivors [5]: 5 | T/C [6]: 100% | T/C [7]: 109% | T/C [8]: 107% | Survivors [9]: 6

CC(C)C(O)(C(=O)OCC1CCN2CC[C@@H](O)[C@@H]12)C(C)O.CC(C)C(O)(C(=O)OCC1CC[N+]2([O-])CC[C@@H](O)[C@@H]12)C(C)O (some centres not stated)
Survivors [10]: 5 | Survivors [11]: 6 | T/C [12]: 101% | T/C [13]: 120% | Survivors [14]: 6 | T/C [15]: 118% | Survivors [16]: 6 | T/C [17]: 146%

CC(C)[C@](O)(C(=O)OCC1=CC[N+]2([O-])CC[C@@H](O)[C@@H]12)[C@H](C)O (some centres not stated) [INDICINE N-OXIDE]
IC50 [1]: 125 µg/mL (≈ 396 µM)

CC(C)C(O)(C(=O)OCC1=CCN2CC[C@@H](O)[C@@H]12)C(C)O (some centres not stated) [INDICINE]
IC50 [1]: 34 µg/mL (≈ 114 µM)

CCC(O)(C(=O)OCC1=CC[N+]2([O-])CC[C@H](OC(=O)[C@](O)(CC)c3ccccc3)[C@@H]12)c1ccccc1 (some centres not stated)
Survivors [18]: 5 | Survivors [19]: 6 | Survivors [20]: 6 | T/C [21]: 100% | T/C [22]: 109% | T/C [23]: 127% | T/C [24]: 106% | Survivors [25]: 6
